Laboratory results taken from PMC5487498 (World Journal of Gastroenterology, 2017).

How the values were obtained:
Assay in all cases: MTS cell proliferation/viability assay
CaCo-2 = type: cell-based, human; settings: read-out: IC50 CaCo-2, 72 h incubation
In short: (§1)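 Cells were seeded at 10 × 10^3 cells/well and exposed 24 h later to test compound at 100, 50, 10, 5, 1 and 0.1 μmol/L for 72 h. MTS was then added for 2 h and absorbance read at 490 nm, with untreated control taken as 100%. HCT116 was grown in RPMI 1640; Caco-2 and murine 3T3 fibroblasts in high-glucose DMEM with pyruvate, 10% FBS and penicillin/streptomycin, at 37 °C and 5% CO2.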

HCT116 = type: cell-based, human; settings: read-out: IC50 HCT116, 72 h incubation
In short: as §1

3T3 = type: cell-based, murine; settings: read-out: IC50 3T3, 72 h incubation, non-cancer fibroblasts
In short: as §1

Structure (SMILES)	IC50 (CaCo-2) [µM]	IC50 (HCT116) [µM]	IC50 (3T3) [µM]
CON1C(=O)C2(CN=C(Nc3ccc(C)cc3)S2)c2ccccc21 (racemic) [Compound K-466, (±)-1-methoxy-2’-(4-methylphenylamino)spiro{indoline-3,5’-[4’,5’]-dihydrothiazol}-2-one]	> 100	> 100	> 100
CC(C)(C)OC(=O)N1c2ccccc2C2(CN=C(Nc3ccc(Cl)cc3)S2)C1N1CCCCC1 (racemic) [Compound K-467, trans-(±)-1-(terc-buthoxycarbonyl)-2-(1-piperidyl)-2’-(4-chlorophenylamino)spiro{indoline-3,5’-[4’,5’]dihydrothiazol}]	> 100	> 100	> 100
CC(C)(C)OC(=O)N1c2ccccc2C2(CN=C(Nc3ccc(C(F)(F)F)cc3)S2)C1N1CCCCC1 (racemic) [Compound K-471, trans-(±)-1-(terc-buthoxycarbonyl)-2-(1-piperidyl)-2’-(4-trifluoromethylphenylamino)spiro{indoline-3,5’-[4’,5’]dihydrothiazol}]	> 100	> 100	> 100
CSC(=O)NCc1c[nH]c2ccc(F)cc12 [Compound K-455, 5-fluorobrassitin]	> 100	> 100	> 100
COn1cc(CNC(=O)SC)c2cc(F)ccc21 [Compound K-459, 5-fluoro-1-methoxybrassitin]	> 100	> 100	> 100

Now from value to compound, other results behind:

IC50 (CaCo-2) [µM]	IC50 (HCT116) [µM]	Structure (SMILES)	IC50 (3T3) [µM]
> 100	> 100	COC1N(OC)c2ccccc2C12CN=C(Nc1ccc(C(F)(F)F)cc1)S2 (racemic) [Compound K-452, (±)-cis-1,2-dimethoxy-2’-(4-trifluoromethylphenylamino)spiro{indoline-3,5’[4’,5’]dihydrothiazol}]	> 100
> 100	> 100	COC1N(OC)c2ccc(F)cc2C12CN=C(SC)S2 (racemic) [Compound K-462, (±)-cis-5-fluoro-1-methoxyspirobrassinolmethylether]	> 100
74.18 ± 0.001	33 ± 2.67	CON1C(=O)C2(CN=C(Nc3ccc(Br)cc3)S2)c2ccccc21 (racemic) [Compound K-463, (±)-1-methoxy-2’-(4-bromophenylamino)spiro{indoline-3,5’-[4’,5’]-dihydrothiazol}-2-one]	61.1 ± 2.25
35.7 ± 6.49	33.7 ± 2.78	CON1C(=O)C2(CN=C(Nc3ccc(C(F)(F)F)cc3)S2)c2ccccc21 (racemic) [Compound K-465, (±)-1-methoxy-2’-(4-trifluoromethylphenylamino)spiro{indoline-3,5’-[4’,5’]-dihydrothiazol}-2-one]	34.9 ± 2.01
